# CHRM4 agonist – CHRM4 agonism in calcium assay. P08173. CHO-K1 hM4/Gqi5, Fluo-8 calcium fluorescence; vehicle 0%, full acetylcholine response 100%. activation, % at 3 µM. actives 0.14% (n = 360,000);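 active = activation above the run mean over all test wells plus 3 SD, cut at about 32% in these data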;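 note: peak over basal fluorescence ratio per well then scaled between controls; 0% = DMSO wells and 100% = acetylcholine at EC100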
# M5 PAM – CHRM5 positive allosteric modulation; CHO-K1 hM5, Fluo-8 calcium, ACh EC20 PAM; 0% = ACh EC20, 100% = ACh EC100; activation, % at 3 µM; actives 0.3% (n = 360,000); AID 624038;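 active = activation above the run cutoff, the mean activation of all test compounds plus 3 SD, cut at about 18% in these data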
# Target sequence (P08912 whole entry, looked up): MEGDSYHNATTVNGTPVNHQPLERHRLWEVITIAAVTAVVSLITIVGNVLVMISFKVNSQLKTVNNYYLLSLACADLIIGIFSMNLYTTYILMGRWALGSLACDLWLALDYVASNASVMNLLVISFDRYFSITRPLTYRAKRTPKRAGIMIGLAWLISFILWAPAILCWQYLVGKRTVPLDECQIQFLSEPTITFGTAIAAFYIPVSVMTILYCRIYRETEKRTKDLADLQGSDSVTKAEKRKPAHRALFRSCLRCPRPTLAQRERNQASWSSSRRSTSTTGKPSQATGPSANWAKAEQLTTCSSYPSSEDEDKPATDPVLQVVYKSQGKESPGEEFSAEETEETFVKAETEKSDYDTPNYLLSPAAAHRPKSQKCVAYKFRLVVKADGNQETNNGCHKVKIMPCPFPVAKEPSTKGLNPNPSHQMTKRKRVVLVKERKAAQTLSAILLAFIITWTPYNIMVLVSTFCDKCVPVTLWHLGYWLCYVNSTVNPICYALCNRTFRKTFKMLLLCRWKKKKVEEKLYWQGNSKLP
#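 system = human M5 receptor in CHO-K1 cells | reagent = EC20 acetylcholine as agonist stimulus | compound dosing = single-point, 3 µM nominal | incubation = Fluo-8 loading 80 min at 37 °C plus 30 min room temperature | detection = Fluo-8 calcium dye fluorescence, kinetic read | benchmarks = low control EC20 acetylcholine (0%), high control EC100 acetylcholine (100%)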
# CHRM5 agonist – agonists of human muscarinic M5 receptor (CHRM5); P08912; activation, % at 3 µM; actives 0.19% (n = 360,000); CHO-K1 hM5 cells, Fluo-8 calcium fluorescence; 0% DMSO wells, 100% maximal acetylcholine response;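 active = activation above the run's mean over test compounds plus 3 SD, cut at about 23% in these data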;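 note: signal is peak over basal fluorescence ratio across the kinetic read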
# M4 PAM – CHRM4 positive allosteric modulation. P08173. CHO-K1 hM4/Gqi5, Fluo-8 calcium fluorescence, ACh EC20; 0% = ACh EC20, 100% = maximal ACh. activation, % at 3 µM. actives 0.4% (n = 360,000);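 active = activation above its plate's cutoff, the mean activation of sample wells plus 3 SD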
# M4 antag – blocks acetylcholine activation of human M4 receptor. inhibition, % at 3 µM. AID 624125. actives 0.73% (n = 360,000). CHO-hM4 cells, ACh EC80, Fluo-8 calcium fluorescence. P08173;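 active = inhibition above its plate's cutoff, the mean inhibition of sample wells plus 3 SD, cut at about 27% in these data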;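 note: 0% = acetylcholine EC80 with DMSO and 100% = DMSO without agonist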
# M5 antag – blocks acetylcholine activation of human M5 receptor; inhibition, % at 3 µM; actives 0.59% (n = 360,000); AID 624040; P08912; CHO-hM5 cells, Fluo-8 calcium fluorescence, ACh EC80;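 active = inhibition above a per-plate cutoff, the mean of that plate's test compounds plus 3 SD, cut at about 27% in these data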;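 note: 0% = acetylcholine EC80 with DMSO and 100% = DMSO without agonist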
# The depositor's hits bear a star. An excerpt weighted towards active compounds, which were near 1.9% of everything screened.
SMILES,CHRM4 agonist,M5 PAM,CHRM5 agonist,M4 PAM,M4 antag,M5 antag
Cn1c(N)c(C(=O)COC(=O)Cc2ccc(Br)cc2)c(=O)n(C)c1=O,1,9,2,14,-10,-10
O=C1CCCC(=NNC(=O)c2cc3ccccc3cc2O)C1,6,-1,26*,5,3,-2
CCOC(=O)c1cnc2ccc(Br)cc2c1NCC(C)O (stereo unspecified),0,4,-2,4,-1,-2
CC(NC(=O)C1CCN(S(=O)(=O)c2cc([N+](=O)[O-])ccc2Cl)CC1)c1ccccc1 (stereo unspecified),3,4,-1,5,-5,-6
CCc1ccc(CN(C)C(=O)C2=CC=CN3CCS(=O)(=O)N=C23)cc1,1,0,-3,-8,-3,4
O=C1CCC2(CCCCC2)N1,0,-3,1,5,-14,6
O=C(c1ccccc1)c1cc(Cl)ccc1N1C(=O)C=CC1=O,5,8,6,-17,35*,6
CC(=O)Nc1c(O)nc(SCC(=O)Nc2ccc(C(C)=O)cc2)[nH]c1=O,2,2,4,0,3,1
O=C(O)C(Cc1c[nH]c2ccccc12)NS(=O)(=O)c1ccc2ccccc2c1 (stereo unspecified),0,7,-2,20*,-16,-13
Cc1c(C(=O)OC(C)C(C)C[N+](C)(C)C)oc2ccccc12 (stereo unspecified),0,-18,-7,-22,77*,12
CCCCNC(=O)C1c2ccccc2OCC(=O)N1Cc1ccccc1 (stereo unspecified),1,12,1,23*,-11,-16
Oc1ccccc1Oc1ncc(Br)c(Cl)n1,-1,4,-8,5,-1,-4
O=C(NCCN1CCOCC1)c1ccc2c(c1)N(Cc1ccccc1F)C(=O)CS2,0,-8,-15,-17,47*,1
Cc1[nH]c2ccccc2c1/C=N/NC(=O)c1cc(-c2ccccc2)n[nH]1,4,-4,4,-7,10,0
CS(=O)(=O)c1ccccc1-c1nnc(NC(=O)c2ccco2)o1,0,0,0,-4,39*,-3
O=C1CC(SC(=NCc2ccc3c(c2)OCO3)Nc2ccccc2)C(=O)N1c1ccccc1 (stereo unspecified),1,14,0,24*,-19,-7
CSc1nc(N)n2nc(-c3ccccc3)cc2n1,4,-8,-2,-4,-3,8
COc1ccc(NS(=O)(=O)c2cccc(C(=O)OCC(=O)Nc3cc(C)on3)c2)cc1,5,-5,5,8,9,0
C/C(=N/NS(=O)(=O)c1cc(C)ccc1C)c1ccc2c(c1)OCO2,0,-6,-1,-1,-4,7
CC(C)(C)C(=O)Nc1nc2c(c(=O)[nH]1)CCCC2,2,-1,-1,21*,-2,5
CCC(=O)Nc1cccc(-c2ccc(N3CCC(C)CC3)nn2)c1,1,20*,-2,8,-8,-20
NC(=O)c1ccsc1NC(=O)COC(=O)Cc1cccc2ccccc12,22,-21,8,-14,61*,55*
CC1(C)CC(NC(=O)c2ccc(-c3ccc([N+](=O)[O-])cc3)o2)CC(C)(C)N1,0,5,-6,20*,3,-8
CCOC(=O)C1=C(CS(=O)(=O)c2ccc(C)cc2)NC(=O)NC1c1ccc(O)c(OC)c1 (stereo unspecified),0,20*,3,18,-4,-11
COc1ccccc1CCNC(=O)c1ccc(NC(=O)CC2SC(N3CCCCC3)=NC2=O)cc1 (stereo unspecified),1,-3,-1,0,-12,3
SMILES,CHRM4 agonist,M5 PAM,CHRM5 agonist,M4 PAM,M4 antag,M5 antag
CCCN(CCC)Cc1c(C(=O)N/N=C/c2ccco2)nnn1-c1nonc1N,1,-8,-4,3,0,27*
COc1ccc(-n2c(-c3ccc(Br)cc3)c[n+]3c2CCc2ccccc2-3)cc1,1,-11,-10,-12,18,17
CCOC(=O)Cn1nc(C)n(-c2ccc(C(C)(C)C)cc2)c1=O,0,21*,1,9,-3,6
CCOC(=O)N1CCN(C(=O)Cc2ccccc2OC)CC1,0,-1,2,0,4,-2
CCOC(=O)c1cc(-c2ccccc2)n(CC2CC(c3ccc(OC)cc3)=NO2)n1 (stereo unspecified),22,-33,-2,-12,26,22
Nc1ncc(Br)cc1S(=O)(=O)N1CCCCCC1,1,-15,-8,-2,-2,29*
Cc1ccc(Cn2nnc3c(=O)[nH]c(C4CCN(S(=O)(=O)c5ccc(S(=O)(=O)NC6CC6)cc5)CC4)nc32)cc1,1,2,-6,-10,12,1
COc1ccc(S(=O)(=O)N2CCCCCC2)cc1C(=O)Nc1ccccn1,4,8,-2,6,-12,-19
O=S(=O)(c1ccc(N2CCCCCC2)nc1)N1CCCC1,0,-16,-11,-17,29*,-5
CCCCn1c(N)c(N(Cc2ccccc2)C(=O)COc2ccccc2F)c(=O)[nH]c1=O,1,1,1,-3,9,3
COc1ccc(NC(=O)Cn2cnc3sc(C)c(S(=O)(=O)N4CCOCC4)c3c2=O)c(OC)c1,1,9,-1,3,-3,-16
CCN(CCCNC(=O)C1CCN(S(=O)(=O)c2cnc[nH]2)CC1)c1cccc(C)c1,0,42*,4,4,-9,0
COc1ccccc1NC(=S)NC(=O)Cc1ccc(Cl)cc1,4,-7,5,-4,1,9
CCC(=O)N[C@H]1C=C[C@H](CC(=O)OC)O[C@@H]1CO,0,6,2,-1,8,-4
CC(=O)n1cc([C@H]2C=C(C(N)=O)O[C@@H](OCc3ccc(CO)cc3)C2)c2ccccc21,34*,-28,29*,-7,16,13
CC(O)CNc1nc2sc3c(c2c(=O)n1CCc1ccccc1)CCCCC3 (stereo unspecified),7,-4,0,-3,-4,-4
COc1ccc(Cn2c(O)c(C=Nc3ccccc3C(=O)O)c3ccccc3c2=O)cc1,-2,13,3,16,-18,-3
COc1ccc(/C=C2/SC(=O)N(CC(=O)NCCC(C)C)C2=O)cc1OC,0,1,3,1,6,8

# High-throughput results from PubChem BioAssay.
